The source of these data is PubChem BioAssay.

Activity calls are given as the source filed them.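 The calls were made as follows: active = GFP response above 150% of the DMSO control; inconclusive = fewer than 70 events counted in any yeast strain; inactive = the rest.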

The nature of the first test: hit retest on RPL19A-GFP reporter strain – cell-based, S. cerevisiae, flow cytometry, cherry picks, mother/daughter gates, confirmation (AID 2270). The settings on record: 3 h, measured here: mother cell gate, at 10 µM, stronger effect = lower value, 100 = same GFP as DMSO wells.
On to `Cc1ccc(/C=C/C(=O)c2ccc([N+](=O)[O-])o2)cc1`, for which the GFP response vs DMSO was found to be 91.8%.

For `CCCN1CCc2c(sc(NC(=S)NC(=O)c3ccccc3)c2C#N)C1`, the GFP response vs DMSO came to 97.8%.

`O=C(CN1CCN(Cc2ccccc2Cl)C1=O)NC1CCCCCCC1` came in with a GFP response vs DMSO of 99.7%.

In the case of `O=c1oc(/C=C/c2ccc([N+](=O)[O-])s2)nc2ccccc12`, the GFP response vs DMSO came to 108%.

`COc1ccccc1Oc1ccc(S(=O)(=O)N2CCCC2)cc1` returned a GFP response vs DMSO of 103%.

For `COc1ccc(C(=O)Nc2c(N)nc[nH]c2=O)cc1`, the GFP response vs DMSO was determined as 99%.

For `Cc1[nH]n(-c2ncc(-c3ccccc3)s2)c(=O)c1C(c1ccc(Cl)cc1)C(C#N)C#N` (stereo not given), the GFP response vs DMSO was 91.6%.

Consider `COc1ccc(-c2cc3cc(C(=O)O)ccn3c2C(=O)c2ccccc2)cc1`, for which the GFP response vs DMSO was 98.4%.

`CCOC(=O)c1ccc(NC(=O)CCc2nc(-c3ccc(Cl)cc3)no2)cc1` returned a GFP response vs DMSO of 101%.

On to `CS(=O)(=O)N1N=C(c2ccco2)CC1c1ccc(Br)cc1` (stereo not given), for which the GFP response vs DMSO was determined as 99.2%.

`O=C(O)c1ccc2c3c(ncnc13)-c1ccccc1C2=O` registered a GFP response vs DMSO of 107%.

`CCN(CC)C(=O)c1ccc2c3c(cccc13)C(=O)N(CCc1ccc(OC)c(OC)c1)C2=O` gave a GFP response vs DMSO of 98.8%.

On to `Oc1cccc(/C=N/c2c(-c3ccco3)nc3ccccn23)c1`, for which the GFP response vs DMSO was determined as 96.9%.

The compound `O=C(Nc1nccs1)C(c1ccccc1)N1CCCCC1` (stereo not given) showed a GFP response vs DMSO of 104%.

The compound `CCN1/C(=C/c2ccc3cc(C)ccc3[n+]2CC)Sc2ccc3sccc3c21` yielded a GFP response vs DMSO of 92.3%.

Turning to `COCCCN(C(=O)c1ccco1)c1nc(-c2cc(OC)ccc2OC)cs1`, the GFP response vs DMSO was 94%.

Regarding `O=C1[C@@H]2C3C=CC(O3)[C@@H]2C(=O)N1c1ccccc1`, the GFP response vs DMSO came out at 100%.

The compound `CCOC(=O)C1CCCN(c2nc3c(C)cccn3c(=O)c2/C=C(\C#N)C(=O)NCc2ccco2)C1` (stereo not given) showed a GFP response vs DMSO of 101%.

`CCOC(=O)/C=C1\SCC(=O)N1Cc1nnc(-c2ccccc2Br)o1` came in with a GFP response vs DMSO of 96.4%.

`O=C(Nc1c2c(nn1-c1ccccc1)CS(=O)C2)c1ccco1` (stereo not given) showed a GFP response vs DMSO of 95%.

On to `CCn1c(=O)c(C(=O)NCCc2ccccc2)c(O)c2ccccc21`, for which the GFP response vs DMSO came out at 98.8%.

As to `CN1CCN(C(c2ccc(C(F)(F)F)cc2)c2ccc3cccnc3c2O)CC1` (stereo not given), the GFP response vs DMSO was determined as 86.7%.

Regarding `COc1ccc(C2N(c3ccc(Cl)cc3)N=C(C(C)=O)N(C)N2C(C)=O)cc1` (stereo not given), the GFP response vs DMSO was determined as 100%.

The compound `COC(=O)CCS(=O)(=O)c1nc(-c2ccccc2)cc(C(F)(F)F)n1` showed a GFP response vs DMSO of 95.8%.

On to `CCc1ccc(OCC(=O)NNC(=S)NC(=O)C2CC2)c(Br)c1`, for which the GFP response vs DMSO turned out to be 70.1%.

In turn, `Cc1cccc(Cn2cc(/C=C/[N+](=O)[O-])c3ccccc32)c1` registered a GFP response vs DMSO of 98%.

`CCc1ccc2c(c1)C1(NN=C(c3cccc4ccccc34)S1)C(=O)N2` (stereo not given) registered a GFP response vs DMSO of 93.1%.

In turn, `N#C/C(=C\c1c(N2CCCCCC2)nc2ccccn2c1=O)C(=O)NCc1ccco1` registered a GFP response vs DMSO of 96.2%.

With `CCOC(=O)C(=CNNc1ccccc1)C(=O)OCC`, the GFP response vs DMSO is 105%.

As for `O=C(O)Cn1cc(/C=C/[N+](=O)[O-])c2ccccc21`, the GFP response vs DMSO came out at 97.2%.

With `N#C/C(C(=O)Nc1ccc(Cl)cc1)=C(/S)Nc1ccccc1`, the GFP response vs DMSO came to 99.3%.

`CCCc1[nH]nc2c1C(c1ccc(OC)c(Cn3nnc4ccccc43)c1)C(C#N)=C(N)O2` (stereo not given) came in with a GFP response vs DMSO of 98.2%.

`COc1ccc(-c2csc(Nc3ncccc3C)n2)cc1` returned a GFP response vs DMSO of 95.3%.

Compound `Cc1ccccc1C(=O)NNC(=S)NC(=O)c1ccc(Cl)cc1Cl` had a GFP response vs DMSO of 104%.

`O=C(NC(c1ccccc1)C(Cl)Cl)c1ccccc1` (stereo not given): the GFP response vs DMSO turned out to be 92.9%.

In the case of `Cc1ccc2nc(Cl)c3nnnn3c2c1`, the GFP response vs DMSO turned out to be 56.7%.

Turning to `CN1C(=O)c2cccc3c(Cl)ccc(c23)C1=O`, the GFP response vs DMSO worked out at 98%.

With `Cc1nc2c(-c3ccc(F)cc3)cnn2c(N)c1-c1ccccc1`, the GFP response vs DMSO came to 98.8%.

`COc1ccc(C2CC(c3c(-c4ccccc4)c4cc(Cl)ccc4[nH]c3=O)=NN2S(C)(=O)=O)cc1` (stereo not given) registered a GFP response vs DMSO of 102%.

Compound `O=C(N/N=C\c1ccc(F)cc1)c1cc(OCC(F)(F)F)ccc1OCC(F)(F)F` showed a GFP response vs DMSO of 99.2%.

The next test can be described thus: yeast TOR pathway reporter LAP4-GFP change – cell-based, cherry picks, flow cytometry, mother/daughter gates, confirmation (AID 2271).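 Also: ratio of sample to DMSO plate mean so 100% equals DMSO level.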 The settings on record: S. cerevisiae LAP4-GFP strain, 3 h, at 10 µM, stronger effect = higher value, 100 means same as DMSO control. A digest of the protocol: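 Material: Alexa Fluor 633-labelled Saccharomyces cerevisiae GFP-fusion strain, single-plex | Amount: Yeast cells seeded at OD600 of 0.2 | Buffer or medium: SC growth medium | Schedule: 3 h exposure, 30 °C | Measured by: HT flow cytometry, GFP fluorescence channel | Evaluation: % GFP response vs DMSO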
On the technique in general: Flow cytometry measures light scatter and fluorescence of single cells or particles in a stream.
With `Cc1ccc(/C=C/C(=O)c2ccc([N+](=O)[O-])o2)cc1`, the GFP response relative to DMSO was 89.4% (inactive).

As to `CCCN1CCc2c(sc(NC(=S)NC(=O)c3ccccc3)c2C#N)C1`, the GFP response relative to DMSO was 116% (inactive).

As to `O=C(CN1CCN(Cc2ccccc2Cl)C1=O)NC1CCCCCCC1`, the GFP response relative to DMSO was 96.7% (inactive).

For the compound `O=c1oc(/C=C/c2ccc([N+](=O)[O-])s2)nc2ccccc12`, the GFP response relative to DMSO is 184% (active).

As to `COc1ccccc1Oc1ccc(S(=O)(=O)N2CCCC2)cc1`, the GFP response relative to DMSO was 91.4% (inactive).

As for `COc1ccc(C(=O)Nc2c(N)nc[nH]c2=O)cc1`, the GFP response relative to DMSO was 97% (inactive).

Regarding `Cc1[nH]n(-c2ncc(-c3ccccc3)s2)c(=O)c1C(c1ccc(Cl)cc1)C(C#N)C#N` (stereo not given), the GFP response relative to DMSO is 156% (active).

On to `COc1ccc(-c2cc3cc(C(=O)O)ccn3c2C(=O)c2ccccc2)cc1`, for which the GFP response relative to DMSO is 107% (inactive).

With `CCOC(=O)c1ccc(NC(=O)CCc2nc(-c3ccc(Cl)cc3)no2)cc1`, the GFP response relative to DMSO was 99.2% (inactive).

Take `CS(=O)(=O)N1N=C(c2ccco2)CC1c1ccc(Br)cc1` (stereo not given): the GFP response relative to DMSO is 103% (inactive).

As for `O=C(O)c1ccc2c3c(ncnc13)-c1ccccc1C2=O`, the GFP response relative to DMSO is 135% (inactive).

On to `CCN(CC)C(=O)c1ccc2c3c(cccc13)C(=O)N(CCc1ccc(OC)c(OC)c1)C2=O`, for which the GFP response relative to DMSO is 108% (inactive).

`Oc1cccc(/C=N/c2c(-c3ccco3)nc3ccccn23)c1`: the GFP response relative to DMSO was 96.5% (inactive).

On to `O=C(Nc1nccs1)C(c1ccccc1)N1CCCCC1` (stereo not given), for which the GFP response relative to DMSO is 93.1% (inactive).

As to `CCN1/C(=C/c2ccc3cc(C)ccc3[n+]2CC)Sc2ccc3sccc3c21`, the GFP response relative to DMSO is 316% (active).

In the case of `COCCCN(C(=O)c1ccco1)c1nc(-c2cc(OC)ccc2OC)cs1`, the GFP response relative to DMSO is 98.9% (inactive).

On to `O=C1[C@@H]2C3C=CC(O3)[C@@H]2C(=O)N1c1ccccc1`, for which the GFP response relative to DMSO is 107% (inactive).

Turning to `CCOC(=O)C1CCCN(c2nc3c(C)cccn3c(=O)c2/C=C(\C#N)C(=O)NCc2ccco2)C1` (stereo not given), the GFP response relative to DMSO is 101% (inactive).

On to `CCOC(=O)/C=C1\SCC(=O)N1Cc1nnc(-c2ccccc2Br)o1`, for which the GFP response relative to DMSO is 90.2% (inactive).

As for `O=C(Nc1c2c(nn1-c1ccccc1)CS(=O)C2)c1ccco1` (stereo not given), the GFP response relative to DMSO was 92.9% (inactive).

With `CCn1c(=O)c(C(=O)NCCc2ccccc2)c(O)c2ccccc21`, the GFP response relative to DMSO is 95.3% (inactive).

Regarding `CN1CCN(C(c2ccc(C(F)(F)F)cc2)c2ccc3cccnc3c2O)CC1` (stereo not given), the GFP response relative to DMSO was 216% (active).

With `COc1ccc(C2N(c3ccc(Cl)cc3)N=C(C(C)=O)N(C)N2C(C)=O)cc1` (stereo not given), the GFP response relative to DMSO was 104% (inactive).

Regarding `COC(=O)CCS(=O)(=O)c1nc(-c2ccccc2)cc(C(F)(F)F)n1`, the GFP response relative to DMSO is 168% (active).

Regarding `CCc1ccc(OCC(=O)NNC(=S)NC(=O)C2CC2)c(Br)c1`, the GFP response relative to DMSO is 204% (active).

`Cc1cccc(Cn2cc(/C=C/[N+](=O)[O-])c3ccccc32)c1`: the GFP response relative to DMSO is 111% (inactive).

With `CCc1ccc2c(c1)C1(NN=C(c3cccc4ccccc34)S1)C(=O)N2` (stereo not given), the GFP response relative to DMSO was 111% (inactive).

As to `N#C/C(=C\c1c(N2CCCCCC2)nc2ccccn2c1=O)C(=O)NCc1ccco1`, the GFP response relative to DMSO is 92.8% (inactive).

With `CCOC(=O)C(=CNNc1ccccc1)C(=O)OCC`, the GFP response relative to DMSO is 136% (inactive).

In the case of `O=C(O)Cn1cc(/C=C/[N+](=O)[O-])c2ccccc21`, the GFP response relative to DMSO is 102% (inactive).

On to `N#C/C(C(=O)Nc1ccc(Cl)cc1)=C(/S)Nc1ccccc1`, for which the GFP response relative to DMSO was 105% (inactive).

Regarding `CCCc1[nH]nc2c1C(c1ccc(OC)c(Cn3nnc4ccccc43)c1)C(C#N)=C(N)O2` (stereo not given), the GFP response relative to DMSO was 104% (inactive).

For `COc1ccc(-c2csc(Nc3ncccc3C)n2)cc1`, the GFP response relative to DMSO is 107% (inactive).

Regarding `Cc1ccccc1C(=O)NNC(=S)NC(=O)c1ccc(Cl)cc1Cl`, the GFP response relative to DMSO was 143% (inactive).

Turning to `O=C(NC(c1ccccc1)C(Cl)Cl)c1ccccc1` (stereo not given), the GFP response relative to DMSO is 97.7% (inactive).

As for `Cc1ccc2nc(Cl)c3nnnn3c2c1`, the GFP response relative to DMSO was 281% (active).

Turning to `CN1C(=O)c2cccc3c(Cl)ccc(c23)C1=O`, the GFP response relative to DMSO is 107% (inactive).

`Cc1nc2c(-c3ccc(F)cc3)cnn2c(N)c1-c1ccccc1`: the GFP response relative to DMSO is 101% (inactive).

`COc1ccc(C2CC(c3c(-c4ccccc4)c4cc(Cl)ccc4[nH]c3=O)=NN2S(C)(=O)=O)cc1` (stereo not given): the GFP response relative to DMSO is 99.2% (inactive).

For `O=C(N/N=C\c1ccc(F)cc1)c1cc(OCC(F)(F)F)ccc1OCC(F)(F)F`, the GFP response relative to DMSO was 100% (inactive).
